Experimental data taken from ChEMBL document CHEMBL1177873, “Synthesis and evaluation of some new benzothiazole derivatives as potential antimicrobial agents” (Eur J Med Chem, 2010).
≈ marks a conversion by molar mass, not a printed value. Calls of active or inactive are those of the source. The rule behind the calls is not given here.

How the values were obtained:
[1] = test system: Escherichia coli; assay: Antibacterial activity against Escherichia coli MTCC 443 at 100 ug/ml after 24 hrs by cup-plate method relative to ciprofloxacin; assay type: functional, organism-based
[2] = test system: Escherichia coli; assay: Antibacterial activity against Escherichia coli MTCC 443 at 200 ug/ml after 24 hrs by cup-plate method; assay type: functional, organism-based
Summary of the method: (§1)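 Cup-plate diffusion in nutrient agar, incubated 24 h at 37 °C. Compounds dissolved in DMF and tested at the single concentration given in the line. DMF served as the solvent control and ciprofloxacin as the reference standard. Read-out is the zone of inhibition diameter in mm.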

[3] = test system: Candida albicans; assay: Antifungal activity against Candida albicans MTCC 227 at 30 ug/ml after 48 hrs by cup-plate method; assay type: functional; details: MTCC 227, 48 h, read-out: DIZ
Summary of the method: (§2)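 Cup-plate diffusion on Sabouraud's dextrose agar, incubated 48 h at 28 °C. Compounds in DMF, which also served as the control, with fluconazole as the reference standard.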

[4] = test system: Escherichia coli; assay: Antibacterial activity against Escherichia coli MTCC 443 after 24 hrs; assay type: functional; details: MTCC 443, 24 h
Summary of the method: (§3)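 MIC was taken as the lowest concentration giving 100% growth inhibition relative to a drug-free control, after 24 h at 37 °C in nutrient agar. Compounds were dissolved in DMF, and ciprofloxacin was the reference.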

[5] = test system: Streptomyces griseus; assay: Antibacterial activity against Streptomyces griseus MTCC 1540 after 24 hrs; assay type: functional; details: MTCC 1540, 24 h; summary of the method: as §3
[6] = test system: Streptomyces griseus; assay: Antibacterial activity against Streptomyces griseus MTCC 1540 at 1 ug/ml after 24 hrs by cup-plate method; assay type: functional, organism-based; summary of the method: as §1
[7] = test system: Bacillus subtilis; assay: Antibacterial activity against Bacillus subtilis MTCC 441 at 1 ug/ml after 24 hrs by cup-plate method; assay type: functional, organism-based; summary of the method: as §1
[8] = test system: Streptomyces griseus; assay: Antibacterial activity against Streptomyces griseus MTCC 1540 at 100 ug/ml after 24 hrs by cup-plate method relative to ciprofloxacin; assay type: functional, organism-based
[9] = test system: Streptomyces griseus; assay: Antibacterial activity against Streptomyces griseus MTCC 1540 at 10 ug/ml after 24 hrs by cup-plate method; assay type: functional, organism-based; summary of the method: as §1
[10] = test system: Aspergillus niger; assay: Antifungal activity against Aspergillus niger MTCC 282 at 30 ug/ml after 48 hrs by cup-plate method; assay type: functional; details: MTCC 282, 48 h, read-out: DIZ; summary of the method: as §2
[11] = test system: Escherichia coli; assay: Antibacterial activity against Escherichia coli MTCC 443 at 500 ug/ml after 24 hrs by cup-plate method; assay type: functional, organism-based; summary of the method: as §1
[12] = test system: Bacillus subtilis; assay: Antibacterial activity against Bacillus subtilis MTCC 441 at 10 ug/ml after 24 hrs by cup-plate method; assay type: functional, organism-based; summary of the method: as §1
[13] = test system: Bacillus subtilis; assay: Antibacterial activity against Bacillus subtilis MTCC 441 at 500 ug/ml after 24 hrs by cup-plate method; assay type: functional, organism-based; summary of the method: as §1
[14] = test system: Streptomyces griseus; assay: Antibacterial activity against Streptomyces griseus MTCC 1540 at 500 ug/ml after 24 hrs by cup-plate method; assay type: functional, organism-based; summary of the method: as §1
[15] = test system: Escherichia coli; assay: Antibacterial activity against Escherichia coli MTCC 443 at 10 ug/ml after 24 hrs by cup-plate method relative to ciprofloxacin; assay type: functional, organism-based
[16] = test system: Bacillus subtilis; assay: Antibacterial activity against Bacillus subtilis MTCC 441 at 100 ug/ml after 24 hrs by cup-plate method relative to ciprofloxacin; assay type: functional, organism-based
[17] = test system: Streptomyces griseus; assay: Antibacterial activity against Streptomyces griseus MTCC 1540 at 200 ug/ml after 24 hrs by cup-plate method; assay type: functional, organism-based; summary of the method: as §1
[18] = test system: Escherichia coli; assay: Antibacterial activity against Escherichia coli MTCC 443 at 1 ug/ml after 24 hrs by cup-plate method; assay type: functional, organism-based; summary of the method: as §1
[19] = test system: Bacillus subtilis; assay: Antibacterial activity against Bacillus subtilis MTCC 441 after 24 hrs; assay type: functional; details: MTCC 441, 24 h; summary of the method: as §3
[20] = test system: Bacillus subtilis; assay: Antibacterial activity against Bacillus subtilis MTCC 441 at 200 ug/ml after 24 hrs by cup-plate method; assay type: functional, organism-based; summary of the method: as §1
[21] = test system: Escherichia coli; assay: Antibacterial activity against Escherichia coli MTCC 443 at 100 ug/ml after 24 hrs by cup-plate method; assay type: functional, organism-based; summary of the method: as §1
[22] = test system: Streptomyces griseus; assay: Antibacterial activity against Streptomyces griseus MTCC 1540 at 100 ug/ml after 24 hrs by cup-plate method; assay type: functional, organism-based; summary of the method: as §1
[23] = test system: Bacillus subtilis; assay: Antibacterial activity against Bacillus subtilis MTCC 441 at 100 ug/ml after 24 hrs by cup-plate method; assay type: functional, organism-based; summary of the method: as §1
[24] = test system: Escherichia coli; assay: Antibacterial activity against Escherichia coli MTCC 443 at 10 ug/ml after 24 hrs by cup-plate method; assay type: functional, organism-based; summary of the method: as §1
[25] = test system: Bacillus subtilis; assay: Antibacterial activity against Bacillus subtilis MTCC 441 at 10 ug/ml after 24 hrs by cup-plate method relative to ciprofloxacin; assay type: functional, organism-based
[26] = test system: Streptomyces griseus; assay: Antibacterial activity against Streptomyces griseus MTCC 1540 at 10 ug/ml after 24 hrs by cup-plate method relative to ciprofloxacin; assay type: functional, organism-based
[27] = test system: Bacillus subtilis; assay: Antibacterial activity against Bacillus subtilis MTCC 441 at 200 ug/ml after 24 hrs by cup-plate method relative to ciprofloxacin; assay type: functional, organism-based
[28] = test system: Streptomyces griseus; assay: Antibacterial activity against Streptomyces griseus MTCC 1540 at 200 ug/ml after 24 hrs by cup-plate method relative to ciprofloxacin; assay type: functional, organism-based
[29] = test system: Escherichia coli; assay: Antibacterial activity against Escherichia coli MTCC 443 at 200 ug/ml after 24 hrs by cup-plate method relative to ciprofloxacin; assay type: functional, organism-based

Row | SMILES | Activity [1] | Activity [2] | zone of inhibition at 30 µg/mL [3] [mm] | MIC [4] [µg/mL] | MIC [5] [µg/mL] | Activity [6] | Activity [7] | Activity [9] | zone of inhibition at 30 µg/mL [10] [mm] | Activity [11] | Activity [12] | Activity [13] | Activity [14] | Activity [15] | Activity [16] | Activity [17] | Activity [18] | MIC [19] [µg/mL] | Activity [20] | Activity [22] | further results
1 | O=[N+]([O-])c1cccc(/C=N/n2c(S)nnc2CCNc2nc3ccccc3s2)c1 | inactive | Active | 10 | 200 (≈ 470 µM) | 200 (≈ 470 µM) | inactive | inactive | inactive | < 10 | Active | inactive | Active | Active | inactive | Active | Active | inactive | 200 (≈ 470 µM) | Active | – | Activity [8]: Active
2 | O=C(O)c1cn(C2CC2)c2cc(N3CCNCC3)c(F)cc2c1=O [CIPROFLOXACIN] | – | Active | – | – | 10 (≈ 30.2 µM) | inactive | inactive | Active | – | Active | Active | Active | Active | – | – | Active | inactive | 10 (≈ 30.2 µM) | Active | Active | Activity [21]: Active; Activity [23]: Active; Activity [24]: Active
3 | Oc1ccc(/C=N/n2c(S)nnc2CCNc2nc3ccccc3s2)cc1 | Active | Active | 22 | 200 (≈ 504 µM) | 100 (≈ 252 µM) | inactive | inactive | – | 10 | Active | – | Active | Active | inactive | – | Active | inactive | 100 (≈ 252 µM) | Active | Active | Activity [25]: inactive; Activity [23]: Active; Activity [26]: inactive
4 | Sc1nnc(CCNc2nc3ccccc3s2)n1/N=C/c1ccccc1 | inactive | – | 22 | 500 (≈ 1310 µM) | 500 (≈ 1310 µM) | inactive | inactive | inactive | 16 | Active | inactive | Active | Active | – | inactive | – | inactive | 500 (≈ 1310 µM) | – | inactive | Activity [27]: Active; Activity [28]: Active; Activity [24]: inactive; Activity [29]: Active
5 | OC(Cn1cncn1)(Cn1cncn1)c1ccc(F)cc1F [FLUCONAZOLE] | – | – | 22 | – | – | – | – | – | 22 | – | – | – | – | – | – | – | – | – | – | – | –
6 | COc1ccc(/C=N/n2c(S)nnc2CCNc2nc3ccccc3s2)cc1OC | – | Active | 22 | 100 (≈ 227 µM) | 100 (≈ 227 µM) | inactive | inactive | inactive | 22 | Active | inactive | Active | Active | – | inactive | Active | inactive | 500 (≈ 1130 µM) | – | Active | Activity [21]: Active; Activity [27]: Active; Activity [24]: inactive
7 | Sc1nnc(CCNc2nc3ccccc3s2)n1/N=C/c1ccccc1Cl | Active | Active | 22 | 200 (≈ 482 µM) | 200 (≈ 482 µM) | inactive | inactive | – | 16 | Active | – | Active | Active | Active | inactive | Active | inactive | 200 (≈ 482 µM) | Active | inactive | Activity [25]: Active; Activity [26]: Active
8 | O=[N+]([O-])c1ccccc1/C=N/n1c(S)nnc1CCNc1nc2ccccc2s1 | Active | Active | < 10 | 200 (≈ 470 µM) | 200 (≈ 470 µM) | inactive | inactive | – | 10 | Active | – | Active | Active | – | Active | Active | inactive | 200 (≈ 470 µM) | Active | – | Activity [25]: inactive; Activity [8]: Active; Activity [26]: inactive; Activity [24]: inactive
9 | CN(C)c1ccc(/C=N/n2c(S)nnc2CCNc2nc3ccccc3s2)cc1 | – | Active | 16 | 100 (≈ 236 µM) | 100 (≈ 236 µM) | inactive | inactive | inactive | 10 | Active | – | Active | Active | Active | – | Active | inactive | 100 (≈ 236 µM) | Active | Active | Activity [25]: inactive; Activity [21]: Active; Activity [23]: Active
